E coli WT exp = blocks growth of wild type E. coli BW25113 | OD600 absorbance | growth inhibition, % at 100 µM | hit rate 0.15% among 98,000;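 active = growth inhibition above about 50% at one test dose, limit read from the data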;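 also: growth measured after 20 h incubation at 37 °C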
PostGolgi ctrl = inhibits growth of the yeast control strain. hit rate 5% among 98,000. efflux-deficient yeast background strain, growth absorbance A615, 16 h. inhibition, % at 10 µM. AID 738
PostGolgi yeast = growth inhibition of a yeast mutant, post-Golgi transport screen | post-Golgi transport phenotypic cell assay | inhibition, % at 10 µM | hit rate 0.9% among 98,000;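 also: yeast cells grown in 1536-well plates; yeast grown about 18 h at 30C before absorbance read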
Calb biofilm kill = kills Candida albicans biofilms | inhibition, % at 6 µM | AID 834 | hit rate 0.14% among 85,000 | C. albicans biofilm + clotrimazole, Alamar Blue;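 active = inhibition above 20%; inactive = inhibition below 20%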;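 also: preformed 24 hr biofilms exposed to compound for 48 hr; 0% = biofilm without compound and 100% = blank killed by clotrimazole plus chlorhexidine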
PTK2B oligo ant = blocks oligomerization of human Pyk2 in cells; Q14289; Q293 cells, Pyk2 FERM NanoBiT luminescence; active compounds read low; z-score (the deposit names both 25 µM and 10 µM); hit rate 0.83% among 99,000;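 active = Z-score of -3 or lower, scaled per plate to the spread of control and sample wells; inactive = z-score above -3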;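 also: negative z-score means lost luminescence so less FERM oligomerization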
tolC growth inh = E. coli tolC mutant growth inhibition; growth inhibition, % at 10 µM (by protocol); hit rate 2.2% among 65,000; E. coli BW25113 tolC mutant growth, OD615;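 active = growth inhibition at or above a cutoff equal to the mean over every tested compound plus 3 SD, cut at about 60% in these data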;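 also: growth measured after 20 h incubation at 37 °C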
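Test system: tolC-deleted E. coli BW25113; medium: LB with kanamycin 50 µg/mL; compound: single-point testing at 10 µM; incubation: 20 h compound exposure of bacteria at 37 °C; signal: OD at 615 nm; evaluation: growth inhibition in percent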
* marks the source's active call; other numbers are inactive results; · = not tested or not shown. Sampled rows, rich in hits. Any-hit rate of the full collection: about 6.5%. Rule as the data show it, unless noted: active = inhibition above about 30%; inactive = the rest.

SMILES	E coli WT exp	PostGolgi ctrl	PostGolgi yeast	Calb biofilm kill	PTK2B oligo ant	tolC growth inh
COc1ccc(-c2noc(CSc3nc(N)c(-c4ccccc4)c(=O)[nH]3)n2)cc1	-11	10	7	8	0.51	12
Cc1cccc(-n2nnc(C(=O)NCc3ccc4c(c3)OCO4)c2N)c1	-21	9	-3	7	-0.56	23
CCOc1ccccc1N1CCN(Cc2ccc(Br)s2)CC1	23	11	1	·	0.21	97*
COc1cccc(NC(=O)N(C2CCCCC2)C(C)c2cccs2)c1 (stereo not drawn)	-6	13	10	3	1	·
O=S(=O)(NC1CCCC1)c1ccc(S(=O)(=O)N(Cc2cccs2)CC2CCCO2)cc1 (stereo not drawn)	-11	15	12	6	-0.71	64*
Clc1ccc(OCc2nc(-c3ccccn3)n[nH]2)cc1	13	0	-2	6	0.8	85*
O=C(NCc1ccccc1)NC1(C(=O)N2CCN(c3ccccc3)CC2)CCCCC1	5	2	2	-2	-0.9	-4
C/C(CC(C)(C)C1CCCCC1)=N\NC(N)=S	-9	100*	107*	10	1.5	·
COC(=O)c1ccc2c(c1O)C(=O)c1ccccc1C2=O	0	83*	105*	·	-0.97	·
CCCCNc1ncnc2c1cnn2-c1ccc(Cl)cc1	3	35*	-2	6	·	13
Cc1ccc(C(=O)c2cc(C)sc2NC(=O)CN2CCN(C(=O)c3ccco3)CC2)cc1	-25	38*	4	8	-2	60
Cc1ccc(-n2ncc(C#N)c2/N=C/N2CCOCC2)cc1	-2	2	23	3	0.03	-5
Clc1ccc(NC2(c3nnnn3C3CCCCC3)CCCCC2)cc1	-5	20	3	·	-1.6	·
O=C(CN1C(=O)NC2(CCCc3ccccc32)C1=O)N1CCc2ccccc2C1 (stereo not drawn)	1	2	-3	5	-0.83	3
O=C1CCCc2c1cc(-c1ccccc1)n2-c1ccccc1	-1	51*	-5	·	-1.8	·
CC1(C)NC(=O)N(CCCCOc2ccc3ccccc3c2Cl)C1=O	0	41*	-2	2	-1.7	·
CSc1nnc(Cn2c(=O)sc3ccccc32)n1-c1ccccc1	2	-1	-8	2	·	6
COc1ccc(-c2noc(-c3ccccc3C(=O)N3CCOCC3)n2)cc1	-1	-6	4	1	-0.39	·
CC(NC(=O)c1ccco1)C(=O)N1CCc2ccccc2C1 (stereo not drawn)	1	-7	14	6	1.5	·
Cc1nc(-c2ccc(O)c(O)c2)cs1	12	10	-2	2	-0.22	·
COc1ccccc1NC(=O)N1CCN(c2cc(-c3ccccc3)nc3ncnn23)CC1	-8	12	8	4	-0.48	7
O=C(CSc1nc(-c2cccs2)cc(C(F)(F)F)n1)NCc1ccccc1	-4	30*	-3	5	-1.3	·
Cc1nn(-c2ccccc2)c2c1/C(=N/O)CC(C)(C)C2	0	6	2	9	-0.66	26
CCOC(=O)CS(=O)(=O)c1nc(-c2ccccc2)cc(C(F)(F)F)n1	·	·	·	1	0.51	15
CN1CCN(Cc2cc(COCc3ccccc3)c3cccnc3c2O)CC1	22	29	-12	8	1.2	5
SMILES	E coli WT exp	PostGolgi ctrl	PostGolgi yeast	Calb biofilm kill	PTK2B oligo ant	tolC growth inh
COc1ccc(CCC(=O)N2CCN(S(=O)(=O)c3ccc4ccccc4c3)CC2)cc1	-23	37*	0	7	-0.83	·
Cc1nnc2c(NC(C)C)nc3ccccc3n12	5	2	3	-5	1.8	12
COc1ccc(S(=O)(=O)N2CCCC(C(=O)Nc3ccc(OC)c(OC)c3)C2)cc1 (stereo not drawn)	-3	39*	12	10	1.3	29
C/C(Nc1ccc(Cl)cc1)=C(/C#N)C(N)=O	0	6	-6	50*	2.2	·
Cc1ccc(O)c(Sc2cc(C)ccc2O)c1	45	18	1	8	-0.18	40
Cc1cc(NC(=O)CSc2nnnn2C)n(-c2ccccc2)n1	-3	21	18	3	0.61	·
COc1ccc(/C(C)=N/OC/C(O)=C(\C#N)c2nc3ccccc3[nH]2)cc1	·	·	·	·	1	·
CCC(=O)c1ccc(O)c(CC=C(C)C)c1	17	31*	7	·	-1.6	·
Cc1ccc(C(C)NC(=O)c2cc(C)oc2C)cc1 (stereo not drawn)	3	33*	2	6	-0.51	8
Cc1c(C)n(CC(O)CN2C(=O)c3ccccc3S2(=O)=O)c2ccccc12 (stereo not drawn)	1	33*	2	4	-0.38	·
CC(CC(=O)NCc1ccccc1)C1CCCO1 (stereo not drawn)	1	-2	2	7	-0.1	-30
O=[N+]([O-])c1ccccc1CNC(Cc1ccccc1)c1ccccc1 (stereo not drawn)	-2	20	-2	-1	-0.5	·
CCSc1ccccc1C(=O)NCc1ccco1	4	2	5	3	2.2	·
COc1ccc(Cl)cc1C(=O)CSc1nnnn1C1CCCC1	-13	35*	20	6	-1.2	58
CCCCn1c2nc3ccccc3nc2c2c(=O)n(C(C)CC)cnc21 (stereo not drawn)	-2	23	37*	0	-3.1*	5
O=C(NC1CCCCC1)C(c1cccs1)N(Cc1cccs1)C(=O)c1cccs1 (stereo not drawn)	·	·	·	8	-3.9*	·
CCCCn1c(=NC(=O)c2ccco2)c(C(=O)OCC)cc2c(=O)n3ccccc3nc21	-5	6	4	7	0.13	6
COc1ccc(C(C(O)C(=O)c2c[nH]c3ccccc23)N2CCN(c3ccc(OC)cc3)CC2)cc1 (stereo not drawn)	-1	-7	-6	-7	-0.13	76*
CC(C)CNC(=S)NC1CC2CCCC(C1)N2Cc1ccco1 (stereo not drawn)	-3	31*	-9	·	0.13	·
O=C(Cn1cc(C(F)(F)F)ccc1=O)N1CCN(S(=O)(=O)c2ccccc2)CC1	2	-1	15	2	0.04	-18
C=C(Cl)COc1ccc2c(CCCC)cc(=O)oc2c1	4	31*	-1	0	-0.57	·
Cc1cccc(N(C)C(=O)c2cc3cc4ccc(C)cc4nc3o2)c1	-10	11	1	6	-1.6	96*
CNC(=O)c1ccccc1NC(=O)c1cccc(S(=O)(=O)N2CCC(C)CC2)c1	-6	16	4	8	-3.5*	24
CCOc1ccc(S(=O)(=O)NN)cc1	5	2	10	·	1	·
O=C(C1CC1)N1CCc2cc(Br)cc(S(=O)(=O)N3CCCCCC3)c21	-2	41*	-1	7	-1	27
O=C(Cc1ccc(Cl)cc1)Nc1ccc(-c2nnc(-c3ccco3)o2)cc1	-3	9	31*	5	-0.39	11
O=C(CN1CCN(S(=O)(=O)c2ccc(F)cc2)CC1)Nc1ccc(Cl)c(C(F)(F)F)c1	1	33*	0	4	0.04	64*
CC(c1nnc(SCC(=O)N2CCc3ccccc32)n1-c1ccc(Cl)cc1)N(C)C (stereo not drawn)	3	16	-4	·	-0.14	·
O=C1CN(C(=O)c2ccc(Br)o2)C(c2ccccc2)c2cc(Cl)ccc2N1 (stereo not drawn)	-6	26	-15	3	·	85*
N#Cc1cccc(NC(=O)N2CCC(c3nc4c(nnn4Cc4cccc(Cl)c4)c(=O)[nH]3)CC2)c1	-10	8	11	4	1.2	-9
